Test results published in ChEMBL document CHEMBL1148762, “Lysosome and HER3 (ErbB3) selective anticancer agent kahalalide F: semisynthetic modifications and antifungal lead-exploration studies” (J Med Chem, 2007).
In brackets after ≈: the same amount, converted by molar mass.

Experiments:
[1] = tested on: Fusarium oxysporum; experiment: Antimicrobial activity against Fusarium oxysporum at 30 uM after 48 hrs by microtiter assay; format: functional
In short: (§1)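 96-well microdilution broth assay with conidia (3 × 10^5 conidia/mL, harvested from 7-day PDA cultures and filtered) against F. oxysporum, F. proliferatum and F. solani at 0.3, 3 and 30 µM. Plates were held at 24 ± 1 °C under a 12 h photoperiod. Growth was read at 620 nm at 24, 48 and 72 h and reported as percent inhibition from mean absorbance with standard error.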

[2] = tested on: Fusarium oxysporum; experiment: Antimicrobial activity against Fusarium oxysporum at 0.3 uM after 48 hrs by microtiter assay; format: functional; in short: as §1
[3] = tested on: Fusarium solani; experiment: Antimicrobial activity against Fusarium solani at 0.3 uM after 48 hrs by microtiter assay; format: functional; in short: as §1
[4] = tested on: Fusarium solani; experiment: Antimicrobial activity against Fusarium solani at 3 uM after 72 hrs by microtiter assay; format: functional; in short: as §1
[5] = tested on: Fusarium proliferatum; experiment: Antimicrobial activity against Fusarium proliferatum at 3 uM after 72 hrs by microtiter assay; format: functional; in short: as §1
[6] = tested on: Fusarium proliferatum; experiment: Antimicrobial activity against Fusarium proliferatum at 3 uM after 48 hrs by microtiter assay; format: functional; in short: as §1
[7] = tested on: Fusarium proliferatum; experiment: Antimicrobial activity against Fusarium proliferatum at 30 uM after 72 hrs by microtiter assay; format: functional; in short: as §1
[8] = tested on: Fusarium proliferatum; experiment: Antimicrobial activity against Fusarium proliferatum at 0.3 uM after 48 hrs by microtiter assay; format: functional; in short: as §1
[9] = tested on: Aspergillus fumigatus; experiment: Antimicrobial activity against Aspergillus fumigatus ATCC 90906; format: functional, organism-based
[10] = tested on: Fusarium solani; experiment: Antimicrobial activity against Fusarium solani at 30 uM after 48 hrs by microtiter assay; format: functional; in short: as §1
[11] = tested on: Fusarium oxysporum; experiment: Antimicrobial activity against Fusarium oxysporum at 3 uM after 48 hrs by microtiter assay; format: functional; in short: as §1
[12] = tested on: Fusarium oxysporum; experiment: Antimicrobial activity against Fusarium oxysporum at 30 uM after 72 hrs by microtiter assay; format: functional; in short: as §1
[13] = tested on: Candida albicans; experiment: Antimicrobial activity against Candida albicans ATCC 90028; format: functional, organism-based
[14] = tested on: Fusarium oxysporum; experiment: Antimicrobial activity against Fusarium oxysporum at 0.3 uM after 72 hrs by microtiter assay; format: functional; in short: as §1
[15] = tested on: Fusarium oxysporum; experiment: Antimicrobial activity against Fusarium oxysporum at 3 uM after 72 hrs by microtiter assay; format: functional; in short: as §1
[16] = tested on: Fusarium proliferatum; experiment: Antimicrobial activity against Fusarium proliferatum at 0.3 uM after 72 hrs by microtiter assay; format: functional; in short: as §1
[17] = tested on: Fusarium solani; experiment: Antimicrobial activity against Fusarium solani at 30 uM after 72 hrs by microtiter assay; format: functional; in short: as §1
[18] = tested on: Cryptococcus neoformans; experiment: Antimicrobial activity against Cryptococcus neoformans ATCC 90113; format: functional, organism-based
[19] = tested on: Mycobacterium intracellulare; experiment: Antimicrobial activity against Mycobacterium intracellular ATCC 23068; format: functional, organism-based
[20] = tested on: Fusarium solani; experiment: Antimicrobial activity against Fusarium solani at 3 uM after 48 hrs by microtiter assay; format: functional; in short: as §1
[21] = tested on: Fusarium proliferatum; experiment: Antimicrobial activity against Fusarium proliferatum at 30 uM after 48 hrs by microtiter assay; format: functional; in short: as §1
[22] = tested on: Fusarium solani; experiment: Antimicrobial activity against Fusarium solani at 0.3 uM after 72 hrs by microtiter assay; format: functional; in short: as §1
[23] = tested on: Mycobacterium tuberculosis; experiment: Antibacterial activity against Mycobacterium tuberculosis H37Rv at 16 ug/mL by micro plate alamar blue assay; format: functional
In short: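 M. tuberculosis H37Rv ATCC 27294 grown in BACTEC 12B medium; microplate Alamar blue assay (MABA). Primary screen at a single concentration of 16 µg/mL, read as percent inhibition.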

Structure (SMILES): C/C=C1\NC(=O)[C@H](Cc2ccccc2)NC(=O)[C@@H](C(C)C)NC(=O)[C@@H]([C@@H](C)CC)NC(=O)[C@H](NC(=O)[C@H](NC(=O)[C@H](CCCN)NC(=O)[C@H]2CCCN2C(=O)[C@H](NC(=O)[C@@H](NC(=O)[C@@H](NC(=O)[C@H](NC(=O)CCCC(C)C)C(C)C)C(C)=O)C(C)C)C(C)C)[C@@H](C)CC)[C@@H](C)OC(=O)[C@H](C(C)C)NC1=O
- inhibition at 30 µM [1]: 91.9%
- inhibition at 0.3 µM [2]: 1.8%
- inhibition at 0.3 µM [3]: 0%
- inhibition at 3 µM [4]: 0%
- inhibition at 3 µM [5]: 0%
- inhibition at 3 µM [6]: 5%
- inhibition at 30 µM [7]: 73.2%
- inhibition at 0.3 µM [8]: 1.8%
- MFC [9]: > 20 µM
- MIC [9]: > 20 µM
- inhibition at 30 µM [10]: 90.6%
- inhibition at 3 µM [11]: 1.8%
- inhibition at 30 µM [12]: 82.2%
- MFC [13]: > 20 µM
- MIC [13]: > 20 µM
- inhibition at 0.3 µM [14]: 0%
- inhibition at 3 µM [15]: 0%
- inhibition at 0.3 µM [16]: 0%
- inhibition at 30 µM [17]: 85.5%
- MFC [18]: 20 µM (≈ 29.5 µg/mL)
- MIC [18]: 10 µM (≈ 14.8 µg/mL)
- MBC [19]: > 20 µM
- MIC [19]: > 20 µM
- inhibition at 3 µM [20]: 0%
- inhibition at 30 µM [21]: 92.7%
- inhibition at 0.3 µM [22]: 0%

Structure (SMILES): C/C=C1\NC(=O)[C@H](Cc2ccccc2)NC(=O)[C@@H](C(C)C)NC(=O)[C@@H]([C@@H](C)CC)NC(=O)[C@H](NC(=O)[C@H](NC(=O)[C@H](CCCN(Cc2ccc(F)cc2)Cc2ccc(F)cc2)NC(=O)[C@H]2CCCN2C(=O)[C@H](NC(=O)[C@@H](NC(=O)[C@@H](NC(=O)[C@H](NC(=O)CCCC(C)C)C(C)C)[C@@H](C)O)C(C)C)C(C)C)[C@@H](C)CC)[C@@H](C)OC(=O)[C@H](C(C)C)NC1=O
- IC50 [9]: > 11.8 µM
- IC50 [13]: > 11.8 µM
- IC50 [18]: > 11.8 µM
- IC50 [19]: > 11.8 µM

Structure (SMILES): C/C=C(\NC(=O)[C@H](Cc1ccccc1)NC(=O)[C@H](NC(=O)[C@H](NC(=O)[C@H](NC(=O)[C@H](NC(=O)[C@H](CCCN)NC(=O)[C@H]1CCCN1C(=O)[C@H](NC(=O)[C@@H](NC(=O)[C@@H](NC(=O)[C@H](NC(=O)CCCC(C)C)C(C)C)[C@@H](C)O)C(C)C)C(C)C)[C@@H](C)CC)[C@@H](C)O)[C@@H](C)CC)C(C)C)C(=O)N[C@H](C(=O)O)C(C)C [KAHALALIDE G]
- inhibition at 16 µg/mL [23]: 29%
- IC50 [9]: > 13.4 µM
- IC50 [13]: > 13.4 µM
- IC50 [18]: > 13.4 µM
- IC50 [19]: > 13.4 µM

Structure (SMILES): O=C(O)c1cn(C2CC2)c2cc(N3CCNCC3)c(F)cc2c1=O [CIPROFLOXACIN]
- IC50 [19]: 0.42 µM
- MBC [19]: > 1 µM
- MIC [19]: 1 µM (≈ 0.331 µg/mL)

Structure (SMILES): C/C=C1\NC(=O)[C@H](Cc2ccccc2)NC(=O)[C@@H](C(C)C)NC(=O)[C@@H]([C@@H](C)CC)NC(=O)[C@H](NC(=O)[C@H](NC(=O)[C@H](CCCN(CCCCCC)CCCCCC)NC(=O)[C@H]2CCCN2C(=O)[C@H](NC(=O)[C@@H](NC(=O)[C@@H](NC(=O)[C@H](NC(=O)CCCC(C)C)C(C)C)[C@@H](C)O)C(C)C)C(C)C)[C@@H](C)CC)[C@@H](C)OC(=O)[C@H](C(C)C)NC1=O
- IC50 [9]: > 12.2 µM
- IC50 [13]: > 12.2 µM
- IC50 [18]: 6.71 µM
- IC50 [19]: > 20 µM
